The values that follow come from ChEMBL document CHEMBL4834402, “Discovery of TAK-981, a First-in-Class Inhibitor of SUMO-Activating Enzyme for the Treatment of Cancer” (J Med Chem, 2021).

Molecules are shown by their SMILES. ≈ marks a conversion by molar mass, not a printed value. Calls of active or inactive are those of the source. The rule behind the calls is not given here.

The nature of data set [1]: Solubility of compound in 10% hydroxypropyl-beta-cyclodextrin after 24 hrs. In kind it is physicochemical.
Data set [2] can be described thus: Volume of distribution at steady state in rat plasma at 1 mg/kg, iv. The data set is classed as ADME, organism-based. The note with it: read-out: Vdss.
The nature of data set [3]: Oral bioavailability in rat blood at 10 mg/kg. The data set is classed as ADME, organism-based.
The subject of a further data set is OCI-Ly10. Kind of data set: Antitumor activity against human OCI-Ly10 cells xenografted in CB17 SCID mouse assessed as tumor growth inhibition at 50 mg/kg, iv administered thrice per week for 21 days and measured twice weekly. The data set is classed as functional, organism-based. To be noted: time 21.0 day. An outline of the steps:
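Female CB17 SCID mice carrying OCI-Ly10 tumors (~200 mm3) were randomized, n = 8/group, with treatment from Day 1. Schedules were QD x21 (Days 1–21) or QD x3/week (three consecutive dosing days, four off). Tumor volume was measured twice weekly.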
(In general: In xenograft studies the graft and the host belong to different species.)

A short description of data set [4]: Efflux ratio of apparent permeability across basolateral to apical side over apical to basolateral side in human Caco-2 cells. In kind it is ADME, cell-based. (Caco-2 cells form a polarised layer with tight junctions and transporters.)
Data set [5] can be described thus: Apparent permeability across basolateral to apical side in human Caco2 cells. In kind it is ADME, cell-based. To be noted: Caco-2.
Data set [6] concerns the target T1, SUMO-activating enzyme (Homo sapiens, UniProt Q9UBT2). Kind of data set: Inhibition of SAE in human HCT116 cells assessed as redistribution of SUMO2/3 proteins from nucleus to cytosol preincubated for 2 hrs followed by compound washout and measured after 8 hrs by immunofluorescence assay. In kind it is cell-based, HCT-116. An outline of the steps: (§1)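 Washout format of the SUMO2/3 immunofluorescence assay in HCT116 cells. Cells were exposed to a range of concentrations for 2 h, then washed free of compound.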

A short description of data set [7]: Half life in rat blood at 1 mg/kg, iv. The data set is classed as ADME, organism-based.
The next data set has as its target Carbonic anhydrase 1 (Homo sapiens, UniProt P00915). Description: Inhibition of human erythrocyte CA1 using fluorescein diacetate as substrate at […] by fluorometric esterase assay.
Data set [8] can be described thus: Clearance in rat blood at 1 mg/kg, iv. In kind it is ADME, organism-based. The note with it: in vivo.
Data set [9] addresses T1, SUMO-activating enzyme. Kind of data set: Inhibition of SAE in human HCT116 cells assessed as redistribution of SUMO2/3 proteins from nucleus to cytosol preincubated for 2 hrs followed by compound washout and measured immediately by immunofluorescence assay. In kind it is cell-based, HCT-116. The method, boiled down:
as §1

T1 sequence (Q9UBE0 whole entry): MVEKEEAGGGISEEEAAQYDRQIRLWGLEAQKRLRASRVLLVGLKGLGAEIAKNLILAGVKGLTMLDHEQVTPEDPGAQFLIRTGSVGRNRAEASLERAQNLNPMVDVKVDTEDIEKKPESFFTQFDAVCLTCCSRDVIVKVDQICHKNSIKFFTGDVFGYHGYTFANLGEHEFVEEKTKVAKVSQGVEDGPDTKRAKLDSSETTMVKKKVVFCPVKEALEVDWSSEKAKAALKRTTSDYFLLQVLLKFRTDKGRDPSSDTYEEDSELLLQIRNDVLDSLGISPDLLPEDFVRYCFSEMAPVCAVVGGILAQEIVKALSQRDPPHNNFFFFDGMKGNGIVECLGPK
T1 sequence (Q9UBT2 whole entry): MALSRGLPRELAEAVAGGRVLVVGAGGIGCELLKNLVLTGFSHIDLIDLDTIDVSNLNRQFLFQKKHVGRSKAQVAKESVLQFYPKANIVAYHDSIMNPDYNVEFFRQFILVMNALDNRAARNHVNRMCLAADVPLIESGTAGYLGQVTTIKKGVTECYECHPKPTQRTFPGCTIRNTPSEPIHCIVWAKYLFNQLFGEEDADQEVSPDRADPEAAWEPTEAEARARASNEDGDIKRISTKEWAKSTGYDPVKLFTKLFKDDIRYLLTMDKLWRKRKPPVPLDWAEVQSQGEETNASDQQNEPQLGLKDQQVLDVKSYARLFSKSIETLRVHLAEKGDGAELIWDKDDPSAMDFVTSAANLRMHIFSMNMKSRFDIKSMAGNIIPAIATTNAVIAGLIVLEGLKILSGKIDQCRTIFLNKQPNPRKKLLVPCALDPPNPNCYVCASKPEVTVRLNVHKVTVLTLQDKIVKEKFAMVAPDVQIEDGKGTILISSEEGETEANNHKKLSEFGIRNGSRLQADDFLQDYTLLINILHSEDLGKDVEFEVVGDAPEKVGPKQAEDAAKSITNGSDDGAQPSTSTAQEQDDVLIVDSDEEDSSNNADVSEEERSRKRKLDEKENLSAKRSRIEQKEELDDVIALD
Carbonic anhydrase 1, sequence (P00915 whole entry): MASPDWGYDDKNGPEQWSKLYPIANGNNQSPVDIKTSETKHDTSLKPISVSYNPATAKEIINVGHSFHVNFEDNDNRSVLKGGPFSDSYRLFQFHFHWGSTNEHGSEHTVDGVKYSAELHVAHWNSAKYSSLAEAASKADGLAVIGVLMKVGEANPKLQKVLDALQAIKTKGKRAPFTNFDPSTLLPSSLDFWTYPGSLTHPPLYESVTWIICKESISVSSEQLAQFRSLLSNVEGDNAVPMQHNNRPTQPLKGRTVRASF

Broadly, the solubility is the dissolved amount per volume that the medium holds. One may read the bioavailability as dose-corrected exposure relative to a reference, in per cent. As a reminder, the efflux ratio is the permeability from basolateral to apical divided by that in the opposite direction, in the common usage. A word on the Papp B→A: it is the apparent permeability from the basolateral to the apical side of a cell layer. By IC50 is commonly meant the concentration at which inhibition is half-maximal. By half-life is commonly meant how long it takes for the measured level to halve. Lower therefore signals fast loss. The term clearance denotes a measure of how efficiently the substance is removed, as volume per time. Higher therefore signals efficient removal. `Cc1sc(C(=O)c2cncnc2N[C@@H]2C[C@H](COS(N)(=O)=O)[C@@H](O)C2)cc1[C@@H]1NCCc2ccc(Cl)cc21` yielded a solubility at 24 h in [1] of 20 mg/mL (≈ 34.6 mM). Besides, the Vd in data set [2] was found to be 8.5 L/kg. Moreover, in [3], the bioavailability is 10%. The outcome with OCI-Ly10 was Active. In addition, the efflux ratio in data set [4] is above 16. The Papp B→A in data set [5] was 46 ×10⁻⁶ cm/s. The IC50 worked out at 46 nM on SUMO-activating enzyme [6], 90 nM at Carbonic anhydrase 1 and 32 nM on SUMO-activating enzyme [9]. Also, the half-life in data set [7] is 2.6 h. Further, the clearance in data set [8] is 1.67 mL/min/kg.
